Results reported in PMC3008401 (The Journal of infectious diseases, 2010).
Counter-ions that a name gives are not always drawn. Like-named read-outs stand apart in the source and are kept apart here.

Legend:
[1] = tested on: genotype 1b replicon cells; conditions: read-out: CC50 Measured by others (1b genotype); cited from earlier work
[2] = type: cell-based; conditions: human
In short: (§1)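 Huh-7.5 cells electroporated with in vitro transcribed luciferase replicon RNA (genotype 1b Bart79I-luc for line 1; full-length genotype 2a FL-J6/JFH-5′C19Rluc2AUbi for line 2). Seeded at ~2–3×10^4 cells/well, medium changed at 24 h then daily, serial compound dilutions, 4 replicates. At 72 h: 10% alamarBlue, 2 h at 37°C, fluorescence read. Normalized to untreated or DMSO controls. Mean ± SD.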

[3] = tested on: HCV J6-JFH (genotype 2a); type: cell-based, Hepatitis C virus; conditions: SCH503034 alone at 2.5μM, 72hr
[4] = type: cell-based; conditions: human; remark: listed apart in the source
In short: as §1

[5] = estimated from preclinical animal data; cited from earlier work

Row | SMILES | CC50 [1] | CC50 at 72 h [2] | other results
1 | CNC(=O)c1c(-c2ccc(F)cc2)oc2cc(N(CCO)S(C)(=O)=O)c(C3CC3)cc12 [HCV-796] | > 100 µM |  | 
2 | CC(C)(C)OC(=O)N[C@H]1CCCCC/C=C\[C@@H]2C[C@@]2(C(=O)NS(=O)(=O)C2CC2)NC(=O)[C@@H]2C[C@@H](OC(=O)N3Cc4cccc(F)c4C3)CN2C1=O [ITMN-191] | > 50 µM |  | 
3 | CC(C)[C@H](N)C(=O)O[C@@H]1[C@@H](CO)O[C@@H](n2ccc(N)nc2=O)[C@]1(C)O [NM-283, valopicitabine] | > 100 µM |  | 
4 | NC(=O)c1ncn([C@@H]2O[C@H](CO)[C@@H](O)[C@H]2O)n1 [Ribavirin] |  | > 100 µM | 
5 | CC(C)(C)NC(=O)N[C@H](C(=O)N1C[C@H]2[C@@H]([C@H]1C(=O)NC(CC1CCC1)C(=O)C(N)=O)C2(C)C)C(C)(C)C (stereo partly drawn) [SCH-503034, Boceprevir] | > 100 µM | > 100 µM | decrease of viral replication [3]: ~ 1 log; CC50 at 72 h [4]: > 100 µM
6 | CCC[C@H](NC(=O)[C@@H]1[C@H]2CCC[C@H]2CN1C(=O)[C@@H](NC(=O)[C@@H](NC(=O)c1cnccn1)C1CCCCC1)C(C)(C)C)C(=O)C(=O)NC1CC1 [VX-950, Telaprevir] | 26.7 to 82 µM |  | 
7 | Clc1ccc(Cn2c(CN3CCCC3)nc3ccccc32)cc1 [clemizole, clemizole hydrochloride] |  | 35 ± 0.5 µM | CC50 at 72 h [4]: 40 ± 5 µM; no observed adverse events level (NOAEL) [5]: 100 mg/kg/day
